We go through 3 compounds from paper PMC3725831 (European journal of inorganic chemistry, 2011).

Usually IC50 stands for the concentration needed to halve the response being measured.

Structures are written as SMILES. Read-outs that look alike come from different tables or passages of the source.

Test [1] relates to cancer and normal colon cells. Conditions: both cell lines (cancer and normal colon cells); cited from earlier work.
The subject of test [2] is CCD-18Co (human colon fibroblasts). The experiment in a line: MTS cytotoxicity assay, non-cancerous CCD-18Co cells. Type of test: cell-based. In short, it runs like this:
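Colon fibroblasts grown in EMEM with 10% FBS, 1% NEAA and 1% L-glutamine at 37 °C, 5% CO2; used at PDL 26–35. Seeded at 2000–5,000/well 24 h before dosing. Test compound in DMSO (<0.5% final) was given as six-point 4-fold serial dilutions for 24, 48 or 72 h. Read-out was MTS/phenazine methosulphate for 3 h, OD490 versus DMSO controls. IC50 from curves; mean ± SE, three replications.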
Background: Formazan colour is commonly taken as a measure of viable cells.

Test [3] relates to Caco-2 (human epithelial colorectal adenocarcinoma). The experiment in a line: MTS cytotoxicity assay, Caco-2 cells. Type of test: cell-based.
For test [4], the system named is HCT-116 (human colon carcinoma). The experiment in a line: MTS cytotoxicity assay, HCT-116 cells. Type of test: cell-based. In a few lines:
(§1)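 Cells grown in McCoy's 5a with 10% FBS, 1% NEAA and 2% HEPES at 37 °C, 5% CO2, then seeded at 2000–5,000/well 24 h before dosing. Test compound in DMSO (<0.5% final) was given as six-point 4-fold serial dilutions for 24, 48 or 72 h. Read-out was MTS plus phenazine methosulphate for 3 h, OD490 versus DMSO controls. IC50 from curves; mean ± SE, three replications.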

In test [5] the test system is HT-29 (human colon adenocarcinoma). The experiment in a line: MTS cytotoxicity assay, HT-29 cells. Type of test: cell-based. In short, it runs like this: as §1
The subject of test [6] is cisplatin-resistant ovarian and testicular cancer cell lines. Conditions: ref 9c; cited from earlier work.

Regarding `N.N.[Cl][Pt][Cl]` [Cisplatin], in test [1], the “inhibition of cell proliferation” value is reported as “about 70%”.
With `COc1cc([C@@H]2c3cc4c(cc3[C@@H](O[C@@H]3O[C@@H]5CO[C@@H](C)O[C@H]5[C@H](O)[C@H]3O)[C@H]3COC(=O)[C@H]23)OCO4)cc(OC)c1O` [Etoposide], the IC50 in test [2] (24 h, read-out: IC50 CCD-18Co 24 hours) stood at 82.5 ± 3.1 µM; in test [2] (48 h, read-out: IC50 CCD-18Co 48 hours), 79.2 ± 1.2 µM; in test [2] (72 h, read-out: IC50 CCD-18Co 72 hours), 73.2 ± 1.9 µM; in test [3] (Caco-2, 24 h, read-out: IC50 Caco-2 24 hours) it was 47.6 ± 0.8 µM; in test [3] (Caco-2, 48 h, read-out: IC50 Caco-2 48 hours), 46.2 ± 1.9 µM; in test [3] (Caco-2, 72 h, read-out: IC50 Caco-2 72 hours), 40.9 ± 1.5 µM. Moreover, the half-maximal inhibitory concentration (IC50) stood at 40.8 ± 0.5 µM in test [4] (HCT-116, 24 h, read-out: IC50 HCT-116 24 hours); 36.2 ± 2 µM in test [4] (HCT-116, 48 h, read-out: IC50 HCT-116 48 hours); 38.4 ± 1.2 µM in test [4] (HCT-116, 72 h, read-out: IC50 HCT-116 72 hours); 19.2 ± 0.8 µM in test [5] (HT-29, 24 h, read-out: IC50 HT-29 24 hours); 17.3 ± 1.9 µM in test [5] (HT-29, 48 h, read-out: IC50 HT-29 48 hours); 15.8 ± 2.4 µM in test [5] (HT-29, 72 h, read-out: IC50 HT-29 72 hours).
Take `Cc1ccnc2c1ccc1c(C)ccnc12.Cc1ccnc2c1ccc1c(C)ccnc12.O=S(=O)([O-])[O-].[O]=[V+2]` [metvan, bis(4,7-dimethyl-1,10-phenanthroline)sulfatooxovanadium(IV)]: in test [6], the “effectiveness against cisplatin-resistant cancer cell lines” value is reported as “highly effective”.
